Screens as filed in PubChem.
An excerpt weighted towards active compounds, which were near 5.7% of everything screened.
T cruzi repl: T. cruzi replication inhibition. T. cruzi beta-gal in NIH3T3, luminescence, 90 h. inhibition, % (test concentration not listed). 300,000 tested, 1.4% active;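 active = mean inhibition across valid replicates above about 55%, limit read from the data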;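 note: signal also drops with host cell toxicity which is not excluded here; 0% = plate median of DMSO wells and 100% = zero luminescence signal; higher percent means less beta-gal luminescence so fewer parasites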
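Material: NIH/3T3 host cells with β-galactosidase reporter T. cruzi; Input: 5,000 host fibroblasts per well; Medium: DMEM, 2% fetal bovine serum; Compound: 50 nL DMSO compound solution per well; Schedule: 3 h host attachment, then at least 90 h co-culture; Detection: luminescent β-galactosidase signal after 60 min lysis.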
Mdm2 MdmX PPI: human Mdm2/MdmX binding inhibition; 330,000 tested, 3% active; O15151+Q00987; inhibition, % at 8 µM; SaOS-2 split-luciferase Mdm2/MdmX complementation, luminescence;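 active = inhibition of at least 50% at 8 µM in the primary screen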
Target sequence (O15151 whole entry, looked up): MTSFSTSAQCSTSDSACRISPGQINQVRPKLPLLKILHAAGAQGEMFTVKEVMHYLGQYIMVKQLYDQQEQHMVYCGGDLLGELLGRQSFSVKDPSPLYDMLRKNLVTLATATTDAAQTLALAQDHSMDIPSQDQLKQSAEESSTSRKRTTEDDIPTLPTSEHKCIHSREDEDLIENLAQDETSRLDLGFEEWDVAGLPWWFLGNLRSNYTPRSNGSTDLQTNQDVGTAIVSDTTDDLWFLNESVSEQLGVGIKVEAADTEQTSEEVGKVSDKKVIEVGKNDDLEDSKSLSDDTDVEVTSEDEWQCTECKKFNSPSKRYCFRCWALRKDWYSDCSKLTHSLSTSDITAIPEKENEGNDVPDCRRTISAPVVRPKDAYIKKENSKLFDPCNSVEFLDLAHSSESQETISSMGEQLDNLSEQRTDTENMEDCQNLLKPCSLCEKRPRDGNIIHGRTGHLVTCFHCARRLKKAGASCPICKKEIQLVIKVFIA
Target sequence (Q00987 whole entry, looked up): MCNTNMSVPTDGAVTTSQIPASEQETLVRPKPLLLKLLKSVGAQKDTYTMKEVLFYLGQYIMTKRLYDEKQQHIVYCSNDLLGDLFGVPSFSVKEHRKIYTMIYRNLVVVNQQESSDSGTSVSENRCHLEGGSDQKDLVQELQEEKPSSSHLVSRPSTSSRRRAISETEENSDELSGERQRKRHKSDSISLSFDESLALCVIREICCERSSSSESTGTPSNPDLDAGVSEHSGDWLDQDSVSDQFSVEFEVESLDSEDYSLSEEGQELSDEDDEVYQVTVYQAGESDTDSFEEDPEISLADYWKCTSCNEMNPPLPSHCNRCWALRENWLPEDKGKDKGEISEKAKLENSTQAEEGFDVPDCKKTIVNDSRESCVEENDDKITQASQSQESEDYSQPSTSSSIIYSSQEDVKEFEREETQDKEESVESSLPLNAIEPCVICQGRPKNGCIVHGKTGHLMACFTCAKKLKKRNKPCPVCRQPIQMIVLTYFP
Calb FLC: affects C. albicans growth with fluconazole; 300,000 tested, 0.57% active; growth inhibition, % (no concentration beside the values); AID 1979; C. albicans CaCi-2 + fluconazole, Alamar Blue growth, 48 h;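 active = growth inhibition above about 58% in most replicates, limit read from the data, passing the limit was not always enough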;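 note: all wells also contain fluconazole at 8 µg/ml as a sub-toxic cotreatment; 0% = median of DMSO wells and 100% = median of geldanamycin control wells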
CSC inhib: blocks cancer stem cells. inhibition, % at 7.5 µM. cancer stem cell-like cells viability, luminescence. 300,000 tested, 1.1% active; in the data active = inhibition above about 75%; tested in HMLE shEcad cells
SKKanGAS inh: blocks kanamycin growth of S. pyogenes SKKanGAS strain. BacTiter-Glo, 6 h. 300,000 tested, 1.3% active. inhibition, % at 7.5 µM;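 active = mean replicate score, as percent of positive control median, at least 50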;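 note: strain carries kanamycin resistance gene driven by streptokinase promoter and grows in 40 µg/ml kanamycin; loss of luminescence reflects streptokinase promoter inhibition or plain growth inhibition; 0% = median of DMSO wells and 100% = positive control at its reference dose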
Beta cell apopt: blocks beta cell apoptosis; INS-1E cytokine-induced death, ATP luminescence, 48 h; percent of positive-control rescue, neutral wells zero; protection from apoptosis, % (concentration not given with the values); 300,000 tested, 0.8% active;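 active = Every replicate reaches about 75%, or at least half do and their mean reaches it too, limit read from the data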;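 note: 0% = cytokine-treated negative control wells and 100% = positive control rescue; higher means more ATP so stronger rescue from cytokine killing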
Mdm2-MdmX conf: human Mdm2/MdmX binding inhibition, confirmed; inhibition, % at 8 µM; luminescent assay; 10,000 tested, 55% active; AID 489028; shares compounds with Mdm2 MdmX PPI; in the data active = inhibition above about 40%
FLuc counter: counter-screen for Mdm2/MdmX inhibitors: full-length luciferase | shares compounds with Mdm2 MdmX PPI | inhibition, % at 8 µM | 6,200 tested, 77% active | SaOS-2 full-length luciferase counterscreen, luminescence;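 active = mean inhibition at 8 µM reaching about 37%, which flags the compound as non-specific, limit read from the data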;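 note: p53-null SaOS-2 cells with luciferase driven by a doxycycline-inducible promoter; compound on cells about two nights before reading with doxycycline added after day one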
* hit, by the source's call; ? = inconclusive; · = no result shown.

SMILES	T cruzi repl	Mdm2 MdmX PPI	Calb FLC	CSC inhib	SKKanGAS inh	Beta cell apopt	Mdm2-MdmX conf	FLuc counter
COc1ccc(C(=O)N2CCC(=O)N(C(CO)Cc3ccccc3)CC2)cc1 (stereo not drawn)	7	-7	36	-5	13	-5	·	·
CCC[C@@H](CN[C@@H](CNC)C(C)C)NCCCCc1ccccc1	-24	97*	-14	23	4	10	91*	21
COC(=O)[C@@]12CCCCN1[C@H](c1ccc(-c3cc(C(C)=O)cs3)cc1)[C@H]1C(=O)N(C)C(=O)[C@H]12	-13	67*	13	-11	20	24	22	·
O=C(Nc1ccc2c(c1)OCCO2)c1cccc2nc3ccccc3nc12	65*	78*	52	83*	11	46	57*	28
CC(=O)Nc1ccc(C(=O)COC(=O)CCc2ccccc2)c(F)c1	·	6	·	-10	·	2	·	·
Cc1cc(C)c2c(n1)sc1c(O)cc(=O)[nH]c12	-2	16	-3	3	5	·	·	·
CCn1c(SCC(=O)Nc2cc3oc4ccccc4c3cc2OC)nnc1-c1cccs1	26	51*	3	6	6	-4	12	·
Cc1ccc(S(=O)(=O)c2nnn3c2nc(Nc2cccc(C)c2)c2ccccc23)cc1	-16	54*	?	20	-2	·	9	·
Cc1ccc2cc(CN(CCCN(C)C)C(=O)NCc3ccccc3)c(=O)[nH]c2c1C	52	23	?	-11	-1	-10	·	·
CC1Cc2ccccc2N1c1ncnc(N)c1[N+](=O)[O-] (stereo not drawn)	-5	91*	10	-9	-4	-40	93*	54*
C=CCOC(=O)C1=C(C)NC(SCC(=O)Nc2ccc(C)c(Cl)c2)=C(C#N)C1c1ccco1 (stereo not drawn)	26	63*	1	-2	6	5	51*	46*
COc1cccc(/C=C2\SC(=S)N(CCCC(=O)N3CCCCC3CCO)C2=O)c1 (stereo not drawn)	-4	78*	2	23	-4	-38	61*	21
O=C(Nc1ccc(Cl)c(C(F)(F)F)c1)[C@@H]1CC=C[C@@H]2CCN(Cc3ccccc3)C(=O)[C@@H]21	40	16	3	1	-3	0	·	·
CCOc1cc(S(=O)(=O)n2ccc(C)n2)ccc1Br	7	81*	-25	5	-10	·	-2	·
Cc1cc(C)c2ccc3c(C)c(C)nc3c2[nH]1	·	70*	-35	21	·	-3	42*	45*
COCCCNC(=O)/C=C1\Sc2ccccc2N(Cc2ccccc2F)C1=O	0	88*	5	25	2	-16	53*	38*
N#CC1=C(N)Oc2cc(N)ccc2C1c1cc(Br)cs1 (stereo not drawn)	-4	58*	4	60	3	19	29	·
CC(C)Nc1nnc(SCC(=O)N2CCN(C(=O)c3ccco3)CC2)s1	·	1	·	·	·	7	·	·
CCOC(=O)c1cnc2c(C(F)(F)F)cccc2c1NCCCN1CCOCC1	-11	23	3	-13	0	10	·	·
C=CCC[C@H](Cc1ccc(F)cc1)C(=O)OC[C@H](Cc1c[nH]c2ccccc12)NC(=O)[C@H](CC=C)CC(=O)N(CCO)Cc1ccccc1	·	90*	·	·	·	12	26	·
Cc1c(N=NC2=C(O)CC(C)(C)CC2=O)cc2c(c1[N+](=O)[O-])C(C)(C)CC2(C)C	5	70*	-5	11	24	1	21	·
Cc1nnc(N2C(=O)C(=O)/C(=C(/O)c3ccc4c(c3)OCCO4)C2c2ccc(F)cc2)s1 (stereo not drawn)	-22	10	0	-7	7	-7	·	·
CCCSc1nnc(Sc2nnnn2-c2ccccc2)s1	55*	66*	18	53	3	·	64*	56*
Cc1ccc2nsnc2c1NC(=O)CCc1ccccc1	-13	-10	-26	0	-2	6	·	·
